Several values for one entry are separate records, joined by “and”; a condition that tells them apart may be missing. Equal values may be shown once.
How the values were obtained:
[1] = system: Rattus norvegicus; assay: In vivo biodistribution in MEDULL after 60 min of administration in rat; type: ADME, organism-based; settings: 1 h
Method in brief: (§1)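 [18F] tracer formulated in PBS with under 10% ethanol; 15 μCi given by tail vein to Sprague-Dawley rats (200–250 g). Groups of five sacrificed at 15, 60 or 120 min. Brain dissected into 11 regions, with blood, heart, bone and lung also collected. Tissues weighed and counted, and % ID/g calculated; n = 5 or 6.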

[2] = system: Rattus norvegicus; assay: In vivo biodistribution in LT-STR after 60 min of administration in rat; type: ADME, organism-based; settings: 1 h; method in brief: as §1
[3] = system: Rattus norvegicus; assay: In vivo biodistribution in LT-CTX after 15 min of administration in rat; type: ADME, organism-based; settings: 0.25 h; method in brief: as §1
[4] = system: Rattus norvegicus; assay: In vivo biodistribution in bone after 120 min of administration in rat; type: ADME, organism-based, Bone element; settings: 2 h; method in brief: as §1
[5] = system: Rattus norvegicus; assay: In vivo biodistribution in heart at 60 min for no inhibitor was co-injected in rat; type: ADME, organism-based; settings: 1 h
[6] = system: Rattus norvegicus; assay: In vivo biodistribution in MEDULL after 120 min of administration in rat; type: ADME, organism-based; settings: 2 h; method in brief: as §1
[7] = system: Rattus norvegicus; assay: In vivo biodistribution in blood at 60 min for no inhibitor was co-injected in rat; type: ADME, organism-based; settings: 1 h
[8] = system: Rattus norvegicus; assay: In vivo biodistribution in CBLL after 120 min of administration in rat; type: ADME, organism-based; settings: 2 h; method in brief: as §1
[9] = system: Rattus norvegicus; assay: In vivo biodistribution in MEDULL after 15 min of administration in rat; type: ADME, organism-based; settings: 0.25 h; method in brief: as §1
[10] = system: Rattus norvegicus; assay: In vivo biodistribution in blood after 15 min of administration in rat; type: ADME, organism-based; settings: 0.25 h; method in brief: as §1
[11] = system: Rattus norvegicus; assay: In vivo biodistribution in bone after 60 min of administration in rat; type: ADME, organism-based, Bone element; settings: 1 h; method in brief: as §1
[12] = system: Rattus norvegicus; assay: In vivo biodistribution in LT-CTX after 60 min of administration in rat; type: ADME, organism-based; settings: 1 h; method in brief: as §1
[13] = system: Rattus norvegicus; assay: In vivo biodistribution in heart at 60 min as a function of 5 nM of (R,R) IQNB (inhibitor) in rat; type: ADME, organism-based; settings: 1 h
[14] = system: Rattus norvegicus; assay: In vivo biodistribution in LT-STR at 60 min for no inhibitor was co-injected in rat; type: ADME, organism-based; settings: 1 h
[15] = system: Rattus norvegicus; assay: In vivo biodistribution in lung at 60 min for no inhibitor was co-injected in rat; type: ADME, organism-based; settings: 1 h
Method in brief: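 [18F]tracer formulated in phosphate-buffered saline (<10% ethanol), 15 μCi injected via tail vein into Sprague-Dawley rats (200–250 g); no inhibitor co-injected. Animals sacrificed in groups of five at 60 min postinjection. Lung sample collected, weighed, counted for activity, and % ID/g calculated (n = 5 or 6).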

[16] = system: Rattus norvegicus; assay: In vivo biodistribution in LT-THAL after 60 min of administration in rat; type: ADME, organism-based; settings: 1 h; method in brief: as §1
[17] = system: Rattus norvegicus; assay: In vivo biodistribution in heart after 15 min of administration in rat; type: ADME, organism-based; settings: 0.25 h; method in brief: as §1
[18] = system: Rattus norvegicus; assay: In vivo biodistribution in LT-HIPP after 60 min of administration in rat; type: ADME, organism-based; settings: 1 h; method in brief: as §1
[19] = system: Rattus norvegicus; assay: In vivo biodistribution in LT-CTX at 60 min for no inhibitor was co-injected in rat; type: ADME, organism-based; settings: 1 h
[20] = system: Rattus norvegicus; assay: In vivo biodistribution in LT-THAL after 120 min of administration in rat; type: ADME, organism-based; settings: 2 h; method in brief: as §1
[21] = system: Rattus norvegicus; assay: In vivo biodistribution in LT-STR after 120 min of administration in rat; type: ADME, organism-based; settings: 2 h; method in brief: as §1
[22] = system: Rattus norvegicus; assay: In vivo biodistribution in LT-STR after 15 min of administration in rat; type: ADME, organism-based; settings: 0.25 h; method in brief: as §1
[23] = system: Rattus norvegicus; assay: In vivo biodistribution in PONS after 60 min of administration in rat; type: ADME, organism-based; settings: 1 h; method in brief: as §1
[24] = system: Rattus norvegicus; assay: In vivo biodistribution in lung after 15 min of administration in rat; type: ADME, organism-based; settings: 0.25 h; method in brief: as §1
[25] = system: Rattus norvegicus; assay: In vivo biodistribution in lung after 120 min of administration in rat; type: ADME, organism-based; settings: 2 h; method in brief: as §1
[26] = system: Rattus norvegicus; assay: In vivo biodistribution in CBLL at 60 min for no inhibitor was co-injected in rat; type: ADME, organism-based; settings: 1 h
[27] = system: Rattus norvegicus; assay: In vivo biodistribution in LT-CTX after 120 min of administration in rat; type: ADME, organism-based; settings: 2 h; method in brief: as §1
[28] = system: Rattus norvegicus; assay: In vivo biodistribution in blood after 60 min of administration in rat; type: ADME, organism-based; settings: 1 h; method in brief: as §1
[29] = In vivo biodistribution in bone at 60 min for no inhibitor was co-injected in rat; type: ADME, organism-based, Bone element; settings: 1 h
[30] = system: Rattus norvegicus; assay: In vivo biodistribution in PONS after 15 min of administration in rat; type: ADME, organism-based; settings: 0.25 h; method in brief: as §1
[31] = system: Rattus norvegicus; assay: In vivo biodistribution in heart after 60 min of administration in rat; type: ADME, organism-based; settings: 1 h; method in brief: as §1
[32] = system: Rattus norvegicus; assay: In vivo biodistribution in CBLL after 60 min of administration in rat; type: ADME, organism-based; settings: 1 h; method in brief: as §1
[33] = system: Rattus norvegicus; assay: In vivo biodistribution in LT-HIPP after 15 min of administration in rat; type: ADME, organism-based; settings: 0.25 h; method in brief: as §1
[34] = system: Rattus norvegicus; assay: In vivo biodistribution in LT-HIPP at 60 min for no inhibitor was co-injected in rat; type: ADME, organism-based; settings: 1 h
[35] = In vivo biodistribution in heart after 120 min of administration.; type: ADME, organism-based; settings: 2 h; method in brief: as §1
[36] = system: Rattus norvegicus; assay: In vivo biodistribution in lung after 60 min of administration in rat; type: ADME, organism-based; settings: 1 h; method in brief: as §1
[37] = system: Rattus norvegicus; assay: In vivo biodistribution in PONS after 120 min of administration in rat; type: ADME, organism-based; settings: 2 h; method in brief: as §1
[38] = system: Rattus norvegicus; assay: In vivo biodistribution in LT-THAL at 60 min for no inhibitor was co-injected in rat; type: ADME, organism-based; settings: 1 h
[39] = system: Rattus norvegicus; assay: In vivo biodistribution in bone after 15 min of administration in rat; type: ADME, organism-based, Bone element; settings: 0.25 h; method in brief: as §1
[40] = system: Rattus norvegicus; assay: In vivo biodistribution in LT-CTX at 60 min for no inhibitor was co-injected co-injected in rat; type: ADME, organism-based; settings: 1 h
[41] = system: Rattus norvegicus; assay: In vivo biodistribution in CBLL after 15 min of administration in rat; type: ADME, organism-based; settings: 0.25 h; method in brief: as §1
[42] = system: Rattus norvegicus; assay: In vivo biodistribution in LT-HIPP after 120 min of administration in rat; type: ADME, organism-based; settings: 2 h; method in brief: as §1
[43] = system: Rattus norvegicus; assay: In vivo biodistribution in blood after 120 min of administration in rat; type: ADME, organism-based; settings: 2 h; method in brief: as §1
[44] = system: Rattus norvegicus; assay: In vivo biodistribution in heart at 60 min as a function of 500 nM of (R,S) -fluoromethyl QNB(inhibitor) in rat; type: ADME, organism-based; settings: 1 h
[45] = system: Rattus norvegicus; assay: In vivo biodistribution in MEDULL at 60 min for no inhibitor was co-injected in rat; type: ADME, organism-based; settings: 1 h
[46] = molecular target: Muscarinic acetylcholine receptor M3 (Cavia porcellus, UniProt Q8VH26); assay: In vitro binding affinity towards Muscarinic acetylcholine receptor M3 was determined by measuring its ability to displace [3H]-N-methyl- Scopolamine from guinea pig ileum; type: tissue-based
Sequence of Muscarinic acetylcholine receptor M3 (Q8VH26 whole entry): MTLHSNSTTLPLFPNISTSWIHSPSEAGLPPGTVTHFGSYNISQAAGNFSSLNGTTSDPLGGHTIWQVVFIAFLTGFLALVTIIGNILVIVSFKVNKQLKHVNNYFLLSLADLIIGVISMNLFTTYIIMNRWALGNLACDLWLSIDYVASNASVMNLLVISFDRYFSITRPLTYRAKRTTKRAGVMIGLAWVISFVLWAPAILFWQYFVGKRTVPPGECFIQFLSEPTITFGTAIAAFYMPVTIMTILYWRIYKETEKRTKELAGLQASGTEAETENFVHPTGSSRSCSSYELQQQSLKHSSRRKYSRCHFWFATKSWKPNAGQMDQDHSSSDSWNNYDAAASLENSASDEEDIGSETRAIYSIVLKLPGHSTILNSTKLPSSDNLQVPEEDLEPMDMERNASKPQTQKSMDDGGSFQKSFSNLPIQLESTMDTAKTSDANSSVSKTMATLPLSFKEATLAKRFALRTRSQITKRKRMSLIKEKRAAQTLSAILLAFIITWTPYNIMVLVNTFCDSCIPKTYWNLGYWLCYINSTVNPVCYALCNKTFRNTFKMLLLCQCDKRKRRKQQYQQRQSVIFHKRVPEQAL

[47] = molecular target: T1, Muscarinic acetylcholine receptor M1 (Bos taurus, UniProt Q8WMX0); assay: In vitro binding affinity towards Muscarinic acetylcholine receptor M1 was determined by measuring its ability to displace [3H]pirenzepine from bovine striatal membranes; parameters: species or system Striatum, Membrane
T1 sequence (Q8WMX0 whole entry): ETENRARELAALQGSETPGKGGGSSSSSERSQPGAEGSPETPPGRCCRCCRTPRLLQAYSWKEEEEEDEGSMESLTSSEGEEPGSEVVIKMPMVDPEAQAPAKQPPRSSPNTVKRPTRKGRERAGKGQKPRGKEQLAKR
Method in brief: (§2)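 Displacement binding performed by NovaScreen. For M1, the tracer was [3H]pirenzepine with bovine striatal membranes. For M2, it was [3H]AF-DX 384 with rat heart membranes. Ki values in nM were calculated by LIGAND analysis.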

[48] = molecular target: T2, Muscarinic acetylcholine receptor M2 (Rattus norvegicus, UniProt P10980); assay: In vitro binding affinity towards Muscarinic acetylcholine receptor M2 was determined by measuring its ability to displace [3H]-AF-DX 384 from rat heart membranes; parameters: species or system Membrane; method in brief: as §2
T2 sequence (P10980 whole entry): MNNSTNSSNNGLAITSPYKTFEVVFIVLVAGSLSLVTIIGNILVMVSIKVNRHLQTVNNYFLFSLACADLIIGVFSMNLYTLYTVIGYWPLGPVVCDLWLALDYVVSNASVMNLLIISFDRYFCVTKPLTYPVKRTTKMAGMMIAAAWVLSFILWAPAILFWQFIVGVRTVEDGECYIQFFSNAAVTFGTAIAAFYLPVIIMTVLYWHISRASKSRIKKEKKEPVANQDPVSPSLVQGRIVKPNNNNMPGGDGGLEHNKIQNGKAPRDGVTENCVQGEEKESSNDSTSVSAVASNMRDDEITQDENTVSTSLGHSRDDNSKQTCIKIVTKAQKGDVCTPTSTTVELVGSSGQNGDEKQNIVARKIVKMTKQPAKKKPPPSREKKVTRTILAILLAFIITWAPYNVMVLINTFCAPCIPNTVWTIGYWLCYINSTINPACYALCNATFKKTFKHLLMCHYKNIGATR

## CN1CC=C(c2nsnc2SCCC[18F])CC1
[1]
  ID/g: 0.438%
[2]
  ID/g: 0.353%
[3]
  ID/g: 1.125%
[4]
  ID/g: 0.993%
[5]
  ID/g: 0.171%
[6]
  ID/g: 0.226%
[7]
  ID/g: 0.126% and 0.13% and 0.18%
[8]
  ID/g: 0.154%
[9]
  ID/g: 0.788%
[10]
  ID/g: 0.181%
[11]
  ID/g: 0.762%
[12]
  ID/g: 0.368%
[13]
  ID/g: 0.13% and 0.43% and 0.49% and 0.46% and 0.44% and 0.54% and 0.63% and 0.42%
[14]
  ID/g: 0.448% and 0.46% and 0.64%
[15]
  ID/g: 0.372%
[16]
  ID/g: 0.293%
[17]
  ID/g: 0.324%
[18]
  ID/g: 0.363%
[19]
  ID/g: 0.484% and 0.52%
[20]
  ID/g: 0.153%
[21]
  ID/g: 0.123%
[22]
  ID/g: 0.861%
[23]
  ID/g: 0.385%
[24]
  ID/g: 0.871%
[25]
  ID/g: 0.156%
[26]
  ID/g: 0.382% and 0.44% and 0.47%
[27]
  ID/g: 0.139%
[28]
  ID/g: 0.124%
[29]
  ID/g: 0.501%
[30]
  ID/g: 0.824%
[31]
  ID/g: 0.121%
[32]
  ID/g: 0.285%
[33]
  ID/g: 0.826%
[34]
  ID/g: 0.429% and 0.47% and 0.65%
[35]
  ID/g: 0.096%
[36]
  ID/g: 0.261%
[37]
  ID/g: 0.238%
[38]
  ID/g: 0.413% and 0.45% and 0.56%
[39]
  ID/g: 0.225%
[40]
  ID/g: 0.7%
[41]
  ID/g: 0.766%
[42]
  ID/g: 0.119%
[43]
  ID/g: 0.1%
[44]
  ID/g: 0.17% and 0.44% and 0.43% and 0.39% and 0.48% and 0.56% and 0.61%
[45]
  ID/g: 0.529% and 0.63% and 0.71%

## CCCCCSc1nsnc1C1=CCN(C)CC1
[46]
  Ki: > 10000 nM
[47]
  Ki: 36 nM
[48]
  Ki: 4 nM

## CCCSc1nsnc1C1=CCN(C)CC1
[46]
  Ki: 163 nM
[47]
  Ki: 23 nM
[48]
  Ki: 1.5 nM

## CN1CCC=C(c2nsnc2SCCCCCF)C1
[46]
  Ki: 160 nM
[47]
  Ki: 2.3 nM
[48]
  Ki: 6.3 nM

## CN1CCC=C(c2nsnc2SCCF)C1
[46]
  Ki: > 10000 nM
[47]
  Ki: 25 nM
[48]
  Ki: 1.8 nM

## CN1CCC=C(c2nsnc2SCCCF)C1
[46]
  Ki: 79.7 nM
[47]
  Ki: 7.4 nM
[48]
  Ki: 2.2 nM
